What was measured:
[1] = tested on: L1210; assay: Inhibition of the growth of methotrexate sensitive L1210 leukemia/S cells in culture; type: functional, cell-based; settings: Mus musculus
How it was run: (§1)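 MTT viability assay, 48 h. MTT (5 mg/mL stock) was added for 3 h and the formazan dissolved in 0.04 N HCl/2-propanol. A570 was read within 1 h. Each plate carried no-drug control and no-cell blank rows. IC50 determined.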

[2] = tested on: L1210; assay: Inhibition of the growth of methotrexate resistant L1210 leukemia/R 81 cells in culture; type: functional, cell-based; settings: Mus musculus
How it was run: as §1, with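 “48 h. Log-phase cells were plated at […] onto serial drug dilutions in RPMI 1640 with 10% fetal bovine serum, in 8% CO2, humidified. MTT (5” for “48 h. MTT (5”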

[3] = target: Thymidylate synthase (Mus musculus, UniProt P07607); assay: Inhibition of L1210 leukemia thymidylate synthase (TS) enzyme; settings: read-out: I50
Chain of Thymidylate synthase (P07607 whole entry): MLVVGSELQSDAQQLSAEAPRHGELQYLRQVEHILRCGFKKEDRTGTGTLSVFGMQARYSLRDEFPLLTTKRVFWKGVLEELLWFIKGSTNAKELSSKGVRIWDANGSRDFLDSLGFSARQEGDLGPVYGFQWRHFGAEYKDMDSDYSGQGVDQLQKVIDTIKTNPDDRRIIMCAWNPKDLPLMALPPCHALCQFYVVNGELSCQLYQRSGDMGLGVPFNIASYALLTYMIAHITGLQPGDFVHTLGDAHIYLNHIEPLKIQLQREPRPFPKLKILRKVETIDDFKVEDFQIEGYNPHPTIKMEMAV

| IC50 [1] | IC50 [2] | IC50 [3] | SMILES |
| --- | --- | --- | --- |
| 1.2 µM | 39 µM | – | Nc1nc(O)c2cc(COc3ccc(C(=O)NC(CCC(=O)O)C(=O)O)cc3)ccc2n1 (stereo not given) |
| 0.27 µM | 75 µM | – | C#CCN(Cc1ccc2ncnc(O)c2c1)c1ccc(C(=O)NC(CCC(=O)O)C(=O)O)cc1 (stereo not given) |
| 7.6 µM | > 200 µM | – | Nc1nc(=O)c2cc(CSc3ccc(C(=O)NC(CCC(=O)O)C(=O)O)cc3)ccc2[nH]1 (stereo not given) |
| 0.28 µM | > 200 µM | 49 µM | O=C(O)CCC(NC(=O)c1ccc(OCc2ccc3ncnc(O)c3c2)cc1)C(=O)O (stereo not given) |
| 0.0044 µM | 186 µM | – | CN(Cc1cnc2nc(N)nc(N)c2n1)c1ccc(C(=O)N[C@@H](CCC(=O)O)C(=O)O)cc1 [METHOTREXATE] |
| 0.53 µM | > 200 µM | 25 µM | O=C(O)CCC(NC(=O)c1ccc(CNc2ccc3ncnc(O)c3c2)cc1)C(=O)O (stereo not given) |
| – | 116 µM | – | C#CCN(Cc1ccc2[nH]c(N)nc(=O)c2c1)c1ccc(C(=O)NC(CCC(=O)O)C(=O)O)cc1 (stereo not given) |
| 3.2 µM | > 200 µM | – | Nc1nc(=O)c2cc(NCc3ccc(C(=O)NC(CCC(=O)O)C(=O)O)cc3)ccc2[nH]1 (stereo not given) |
| 1.3 µM | > 200 µM | 13.8 µM | O=C(O)CCC(NC(=O)c1ccc(SCc2ccc3ncnc(O)c3c2)cc1)C(=O)O (stereo not given) |

Source: ChEMBL document CHEMBL1124448, “Comparison of the biological effects of selected 5,8-dideazafolate analogues with their 2-desamino counterparts” (J Med Chem, 1989)
